Consider 50 compounds from ChEMBL document CHEMBL1128522, “Phosphinic acid analogues of GABA. 2. Selective, orally active GABAB antagonists” (J Med Chem, 1995).

pIC50: −log10 of the molar value.

The species named for experiment [1] is Rattus norvegicus. As to the kind of experiment: The compound was tested for enhancement of electrically induced release of [3H]GABA from rat cortical slices. The class given is functional. The essentials:
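Rat cerebral cortex slices were electrically stimulated at 2 Hz, and the increase in GABA release was measured in quadruplicate. EC150, the concentration giving a 50% increase in GABA release, came from computer-aided curve fitting. Where no EC150 was given, the value is the percent increase at 10^-4 M or 10^-5 M.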

Experiment [2] deals with Gamma-aminobutyric acid type B receptor subunit 1 (Rattus norvegicus, UniProt Q9Z0U4). The experiment in a line: Inhibition of binding of [3H]CGP-27492 to gamma-aminobutyric acid type B receptor of rat cortex.
Gamma-aminobutyric acid type B receptor subunit 1, sequence (Q9Z0U4 whole entry): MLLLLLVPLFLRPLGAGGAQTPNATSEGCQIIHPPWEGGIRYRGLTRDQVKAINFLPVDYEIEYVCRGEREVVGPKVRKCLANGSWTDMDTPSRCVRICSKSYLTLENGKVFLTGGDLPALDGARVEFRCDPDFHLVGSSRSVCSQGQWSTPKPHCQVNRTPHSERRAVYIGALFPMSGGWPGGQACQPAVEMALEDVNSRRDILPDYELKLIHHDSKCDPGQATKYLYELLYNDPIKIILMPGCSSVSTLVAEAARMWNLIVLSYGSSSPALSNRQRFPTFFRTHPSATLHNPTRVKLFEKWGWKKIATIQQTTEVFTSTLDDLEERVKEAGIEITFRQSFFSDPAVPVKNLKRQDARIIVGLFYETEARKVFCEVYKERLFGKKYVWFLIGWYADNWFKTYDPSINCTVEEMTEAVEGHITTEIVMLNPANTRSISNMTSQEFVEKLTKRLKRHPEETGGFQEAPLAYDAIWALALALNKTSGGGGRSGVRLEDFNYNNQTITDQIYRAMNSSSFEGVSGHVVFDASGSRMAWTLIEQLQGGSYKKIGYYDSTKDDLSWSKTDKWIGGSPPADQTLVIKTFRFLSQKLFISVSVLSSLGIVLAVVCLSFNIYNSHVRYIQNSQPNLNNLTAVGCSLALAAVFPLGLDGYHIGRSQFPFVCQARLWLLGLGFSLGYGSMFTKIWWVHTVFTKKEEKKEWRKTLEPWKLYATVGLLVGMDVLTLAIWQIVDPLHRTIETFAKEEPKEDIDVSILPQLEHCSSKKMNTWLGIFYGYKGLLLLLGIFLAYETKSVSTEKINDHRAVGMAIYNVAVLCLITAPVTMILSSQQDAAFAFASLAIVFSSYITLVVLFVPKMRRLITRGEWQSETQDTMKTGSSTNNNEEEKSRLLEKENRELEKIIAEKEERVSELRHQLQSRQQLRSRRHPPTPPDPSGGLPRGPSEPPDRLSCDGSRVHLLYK
Experiment [3] is filed under the species Rattus norvegicus. As to the kind of experiment: Enhanced electrically induced release of [3H]GABA from rat cortical slices; agonist. Format: functional. The settings on record: filed as agonist. Summed up:
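Electrically stimulated rat cerebral cortex slices at 2 Hz; [3H]GABA release measured. EC150 is the concentration giving a 50% increase in GABA release, obtained by computer-aided curve fitting. Run in quadruplicate; no standard deviations computed because curve slopes varied. Some entries are instead percent increase at a single concentration of 10^-4 or 10^-5 M.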

Experiment [4] deals with Glutamate receptor ionotropic AMPA (Homo sapiens) (UniProt P48058+P42263+P42262+P42261). The experiment in a line: Inhibition of [3H]-AMPA binding to Quisqualate receptor of central nervous system. The settings on record: concentration not given here. The class given is protein-complex assay.
Experiment [5] in a line: Inhibition of [3H]5-HT binding to 5-hydroxytryptamine 1 receptor of central nervous system. To be noted: concentration not given here.
The nature of experiment [6]: Inhibition of [3H]DCKA binding to N-methyl-D-aspartate glutamate receptor 1 of central nervous system. The settings on record: concentration not given here.
The target in experiment [7] is Histamine H2 receptor (Homo sapiens) (UniProt P25021). As to the kind of experiment: Inhibition of [3H]tiotidine binding to histamine 2 receptor of central nervous system. The settings on record: concentration not given here.
Histamine H2 receptor (Homo sapiens), sequence (P25021 whole entry): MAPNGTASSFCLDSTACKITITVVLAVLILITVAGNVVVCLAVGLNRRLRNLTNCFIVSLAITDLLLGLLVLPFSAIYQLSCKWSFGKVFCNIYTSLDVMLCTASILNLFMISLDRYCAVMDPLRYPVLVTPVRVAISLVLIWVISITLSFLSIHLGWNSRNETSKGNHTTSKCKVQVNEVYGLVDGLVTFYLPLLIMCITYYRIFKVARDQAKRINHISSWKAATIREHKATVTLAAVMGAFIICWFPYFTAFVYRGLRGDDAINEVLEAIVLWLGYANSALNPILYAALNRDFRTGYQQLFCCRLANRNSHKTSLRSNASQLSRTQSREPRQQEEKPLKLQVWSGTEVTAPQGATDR
The target in experiment [8] is Glutamate receptor ionotropic kainate (Homo sapiens) (UniProt P39086+Q16478+Q16099+Q13002+Q13003). As to the kind of experiment: Inhibition of [3H]kainate binding to Ionotropic glutamate receptor kainate of central nervous system. To be noted: concentration not given here. The class given is protein-complex assay.
The target of experiment [9] is Histamine H1 receptor (Homo sapiens) (UniProt P35367). As to the kind of experiment: Inhibition of [3H]doxepine binding to histamine-1 receptor of central nervous system. The settings on record: concentration not given here.
Histamine H1 receptor (Homo sapiens), sequence (P35367 whole entry): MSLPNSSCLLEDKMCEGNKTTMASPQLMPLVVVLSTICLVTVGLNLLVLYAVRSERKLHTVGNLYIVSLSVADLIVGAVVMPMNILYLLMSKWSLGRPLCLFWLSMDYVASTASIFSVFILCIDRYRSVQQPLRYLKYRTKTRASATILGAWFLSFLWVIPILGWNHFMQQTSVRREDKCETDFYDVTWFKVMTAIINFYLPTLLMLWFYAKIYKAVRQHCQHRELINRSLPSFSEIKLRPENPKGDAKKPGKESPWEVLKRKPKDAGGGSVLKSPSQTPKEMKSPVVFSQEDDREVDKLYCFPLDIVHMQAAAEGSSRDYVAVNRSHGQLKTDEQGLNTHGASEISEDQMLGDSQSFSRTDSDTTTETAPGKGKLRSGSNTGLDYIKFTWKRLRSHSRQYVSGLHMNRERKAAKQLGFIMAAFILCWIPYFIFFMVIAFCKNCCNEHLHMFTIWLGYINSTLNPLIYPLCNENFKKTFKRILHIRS

Consider `NCCCP(=O)(O)CCC1CCCCC1`, for which, in the experiment filed under Rattus norvegicus [1], the EC150 was 13 µM. The pIC50 in [2] is 5.70.

Turning to `NC[C@H](O)CP(=O)(O)CC1CCCCC1`, the EC150 in the experiment filed under Rattus norvegicus [1] stood at 2 µM. The compound further had a pIC50 in experiment [2] of 5.30.

As for `CCCC(O)P(=O)(O)CCCN` (stereo not drawn), the EC150 in the experiment filed under Rattus norvegicus [1] stood at 44 µM. This compound showed a pIC50 in experiment [2] of 4.74.

As to `NCCCP(=O)(O)CN`, the EC150 in the experiment filed under Rattus norvegicus [1] worked out at 2 µM. In experiment [2], this compound gave a pIC50 of 4.30.

For the compound `CCOC(OCC)P(=O)(O)CC(O)CN` (stereo not drawn), the EC150 in the experiment listed under Rattus norvegicus [1] was 9 µM. Also, in experiment [2], the pIC50 was 4.80.

Regarding `CP(=O)(O)CCCN`, the EC150 entry in the experiment listed under Rattus norvegicus [3] was “Agonist”.

Take `NCCCP(=O)(O)Cc1ccccc1`: in the experiment filed under Rattus norvegicus [1], the EC150 is 5 µM. Besides, in experiment [2], the pIC50 was 5.00.

Take `CCCC(F)(F)P(=O)(O)CCCN`: in the experiment filed under Rattus norvegicus [1], the EC150 amounted to 115 µM. This compound also had a negative-log IC50 (pIC50) in [2] of 4.66.

On to `NCCC[PH](=O)O`, for which the EC150 result in the experiment listed under Rattus norvegicus [3] is “Agonist”. The compound further had a pIC50 in [2] of 8.30.

`NCCCP(=O)(O)CC(O)CNC(=O)c1ccccc1C(N)=O` (stereo not drawn): the EC150 in the experiment filed under Rattus norvegicus [1] stood at 9 µM. In experiment [2], this compound had a pIC50 of 5.70.

`CCOC(OCC)P(=O)(O)CCCN`: the EC150 in the experiment filed under Rattus norvegicus [1] worked out at 30 µM. The compound further had a pIC50 in [2] of 4.57.

For `NCCCP(=O)(O)Cc1ccc(F)cc1`, the EC150 in the experiment listed under Rattus norvegicus [1] was determined as 10 µM. In [2], the pIC50 is 4.28.

As to `CC(C)OC(OC(C)C)P(=O)(O)CCCN`, in the experiment listed under Rattus norvegicus [1], the EC150 turned out to be 47 µM. Moreover, the pIC50 in experiment [2] is 4.74.

Take `NCC(=O)CP(=O)(O)CC1CCCCC1`: the EC150 in the experiment filed under Rattus norvegicus [1] was found to be 5 µM. For the same compound, in [2], the pIC50 is 4.30.

Take `NCCCP(=O)(O)C1CCCO1` (stereo not drawn): the EC150 in the experiment listed under Rattus norvegicus [1] came out at 89 µM. In experiment [2], this compound showed a pIC50 of 4.47.

Take `CCCCOC(OCCCC)P(=O)(O)CCCN`: the EC150 in the experiment filed under Rattus norvegicus [1] came out at 300 µM. In addition, the negative-log IC50 (pIC50) in experiment [2] is 4.70.

In the case of `CP(=O)(O)CC(CN)c1ccc(Cl)cc1` (stereo not drawn), the EC150 in the experiment filed under Rattus norvegicus [1] is 28 µM. In [2], this compound had a pIC50 of 5.05.

In [2], `NCCCP(=O)(O)CCCN` had a pIC50 of 4.54.

In experiment [2], `CCCCP(=O)(O)C(O)CCN` (stereo not drawn) had a pIC50 of 4.43.

Regarding `NCC(=O)CP(=O)(O)CC1CC1`, the EC150 in the experiment filed under Rattus norvegicus [1] is 3 µM. In experiment [2], this compound had a negative logarithm of the IC50 (pIC50) of 4.85.

For `CP(=O)(O)CC(O)(CN)c1ccc(Cl)cc1` (stereo not drawn), the EC150 in the experiment listed under Rattus norvegicus [1] was 30 µM. Besides, in experiment [2], the pIC50 was 5.22.

For `NCCCP(=O)(O)CCc1ccccc1`, the EC150 in the experiment filed under Rattus norvegicus [1] is 60 µM. Also, the pIC50 in experiment [2] is 5.00.

Regarding `CCCCP(=O)(O)CC(O)(CN)c1ccc(Cl)cc1` (stereo not drawn), the EC150 in the experiment filed under Rattus norvegicus [1] came to 45 µM. Besides, the pIC50 in experiment [2] is 5.15.

`NCCCP(=O)(O)CCC1CCCCO1` (stereo not drawn): the EC150 in the experiment filed under Rattus norvegicus [1] was 30 µM. Also, in [2], the pIC50 is 5.70.

Regarding `CCCCP(=O)(O)CC(=O)CN`, the EC150 in the experiment listed under Rattus norvegicus [1] turned out to be 6 µM.

On to `NCCCP(=O)(O)C(O)c1ccccc1` (stereo not drawn), for which the EC150 in the experiment filed under Rattus norvegicus [1] was 10 µM. In addition, in experiment [2], the pIC50 was 5.10.

Turning to `CC(C)CP(=O)(O)CCCN`, the EC150 in the experiment listed under Rattus norvegicus [1] was 98 µM. For the same compound, in experiment [2], the pIC50 was 4.85.

Regarding `CCCCP(=O)(O)CCCN` [SGS-742], the inhibition in experiment [4] was determined as 7%; in [5], 2%; in [6] it was 16%; in [7] it was 6%; in experiment [8] it was 8%; in [9], 7%. Further, in the experiment filed under Rattus norvegicus [1], the EC150 is 38 µM.

`CC(C)(C)P(=O)(O)CCCN` had a negative logarithm of the IC50 (pIC50) in experiment [2] of 4.14.

For the compound `NC[C@H](O)CP(=O)(O)Cc1ccccc1`, the EC150 in the experiment listed under Rattus norvegicus [1] stood at 5 µM. The compound also had a pIC50 in [2] of 5.30.

Take `NCCCP(=O)(O)CC1CCCCC1`: the EC150 in the experiment filed under Rattus norvegicus [1] was 3 µM. In addition, in [2], the pIC50 is 5.40.

With `NCCCP(=O)(O)CC1CCCCO1` (stereo not drawn), the EC150 in the experiment filed under Rattus norvegicus [1] stood at 12 µM. In addition, the pIC50 in [2] is 4.49.

On to `CCCP(=O)(O)CCCN`, for which the EC150 in the experiment filed under Rattus norvegicus [1] came out at 30 µM. For the same compound, in experiment [2], the pIC50 is 4.80.

Turning to `NC[C@@H](O)CP(=O)(O)CC1CCCCC1`, the EC150 in the experiment filed under Rattus norvegicus [1] came out at 4 µM. In [2], this compound showed a pIC50 of 5.22.

As to `NCCCP(=O)(O)C1CCCCO1` (stereo not drawn), in the experiment filed under Rattus norvegicus [1], the EC150 amounted to 144 µM. In experiment [2], this compound showed a pIC50 of 4.41.

For the compound `CCOC(OCC)P(=O)(O)CC(CN)c1ccc(Cl)cc1` (stereo not drawn), the EC150 in the experiment listed under Rattus norvegicus [1] stood at 11 µM. Moreover, in experiment [2], the pIC50 is 4.68.

As for `NCCCP(=O)(O)c1ccccc1`, the pIC50 in experiment [2] was 3.90.

On to `NCCCP(=O)(O)Cc1ccccn1`, for which the EC150 in the experiment filed under Rattus norvegicus [1] was 30 µM. The compound also had a pIC50 in experiment [2] of 5.22.

As to `CCCOC(OCCC)P(=O)(O)CCCN`, the EC150 in the experiment filed under Rattus norvegicus [1] turned out to be 60 µM. In [2], this compound gave a negative logarithm of the IC50 (pIC50) of 4.55.

On to `NCC(O)CP(=O)(O)Cc1ccccc1` (stereo not drawn), for which the EC150 in the experiment filed under Rattus norvegicus [1] came to 4 µM. Moreover, the pIC50 in experiment [2] is 5.10.

Regarding `NCCCP(=O)(O)CC1CC1`, the EC150 in the experiment filed under Rattus norvegicus [1] was 53 µM. The same compound showed a pIC50 in experiment [2] of 4.43.

As to `CCP(=O)(O)CCCN`, in the experiment listed under Rattus norvegicus [1], the EC150 is 118 µM. In experiment [2], this compound showed a pIC50 of 5.70.

Turning to `NC[C@@H](O)CP(=O)(O)Cc1ccccc1`, the EC150 in the experiment listed under Rattus norvegicus [1] stood at 11 µM. Moreover, the negative logarithm of the IC50 (pIC50) in experiment [2] was 4.49.

With `CCCCP(=O)(O)CC(O)CN` (stereo not drawn), the EC150 in the experiment filed under Rattus norvegicus [1] worked out at 8 µM. Further, in experiment [2], the negative logarithm of the IC50 (pIC50) is 4.54.

As for `CCOC(OCC)P(=O)(O)C[C@@H](O)CN`, in the experiment filed under Rattus norvegicus [1], the EC150 was found to be 11 µM. The compound also gave a pIC50 in experiment [2] of 4.92.

In the case of `CCCCCCP(=O)(O)CCCN`, the EC150 in the experiment filed under Rattus norvegicus [1] is 14 µM. Moreover, the pIC50 in experiment [2] was 4.70.

On to `NCC(O)CP(=O)(O)CC1CCCCC1` (stereo not drawn), for which the EC150 in the experiment filed under Rattus norvegicus [1] turned out to be 8 µM. In experiment [2], this compound showed a pIC50 of 5.30.

Compound `CCCCP(=O)(O)CC(C)(O)CN` (stereo not drawn) showed a pIC50 in [2] of 4.35.

In the case of `CC(=O)CCP(=O)(O)CCCN`, the EC150 in the experiment filed under Rattus norvegicus [1] turned out to be 4 µM. This compound gave a pIC50 in experiment [2] of 6.00.

`CCCCP(=O)(O)C(C)CCN` (stereo not drawn): in the experiment listed under Rattus norvegicus [1], the EC150 is 8 µM. In addition, in experiment [2], the pIC50 is 3.47.
